The test system of test [1] is Mus musculus. Description: In Vivo antimalarial activity of compound was tested in Plasmodium berghei infected mice (Mus musculus). It is filed as functional. In a few lines: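 Four-day suppressive test in P. berghei-infected mice, dosed daily at up to 3.0 mg/kg per day. Parasitemia is the number of infected erythrocytes over total erythrocytes. Survival is scored as increase of life span: ILS = (T/C − 1) × 100%, using mean survival days of the treated (T) and control (C) groups.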

The nature of test [2]: Selectivity index defined as mean of EC50 value for FM3A cells/mean of EC50 value for Plasmodium falciparum was determined. It is filed as functional. In a few lines:
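Index is the mean EC50 in FM3A mouse mammary tumor cells (the host-cell model) divided by the mean EC50 against chloroquine-sensitive P. falciparum FCR-3.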

The next test has as its system FM3A. The experiment in a line: Cytotoxicity of compound was tested against mouse mammary tumor FM3A cells. It is filed as functional, cell-based.
Test [3] relates to Mus musculus. Description: Antimalarial potency was evaluated by the increase of life span of mice (Mus musculus) at 1 mg/kg. It is filed as functional. The gist of the method:
(§1)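 Mice infected with P. berghei were treated daily in a 4-day suppressive test, with the dose as given in each line. Increase of life span = (T/C − 1) × 100%, where T and C are the mean survival days of the treated and control groups.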

The test system of the next test is Plasmodium falciparum. The experiment in a line: In vitro antimalarial activity against Plasmodium falciparum. Format: functional, organism-based. In a few lines:
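Chloroquine-sensitive P. falciparum, FCR-3 strain, grown in vitro; potency is reported as EC50.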

The subject of test [4] is Mus musculus. Description: Antimalarial potency was evaluated by the increase of life span of mice (Mus musculus) at 3 mg/kg. It is filed as functional. In a few lines: as §1

As for `COC(=O)[C@@]12OC[C@]34[C@H]([C@@H](O)[C@@H]1O)[C@@]1(C)CC(=O)C(OC(C)=O)=C(C)[C@@H]1C[C@H]3OC(=O)[C@H](OC(C)=O)[C@@H]24`, in the test on Mus musculus [1], the 50% effect level (ED50) was put at a dose of 0.46 mg/kg and the ED90 was 0.98 mg/kg. Moreover, the Selectivity index in test [2] worked out at 410. The same molecule showed an EC50 with FM3A of 16 µM. The molecule also gave an ILS at 1 mg/kg with Mus musculus [3] of 49%.
With `COC(=O)O[C@H]1C(=O)O[C@@H]2C[C@H]3C(C)=C(O)C(=O)C[C@]3(C)[C@H]3[C@@H](O)[C@H](O)[C@@]4(C(=O)OC)OC[C@]32[C@@H]14`, the EC50 in the test on Plasmodium falciparum amounted to 0.053 µM; with FM3A, 8.7 µM. Further, in test [2], the Selectivity index is on record as 164.
As for `CCCOC(=O)OC1=C(C)[C@@H]2C[C@H]3OC(=O)[C@H](OC(=O)OCCC)[C@H]4[C@]5(C(=O)OC)OC[C@]34[C@H]([C@@H](O)[C@@H]5O)[C@@]2(C)CC1=O`, the results for the EC50 in the test with Plasmodium falciparum and in the test on FM3A were 0.1 µM and 6.6 µM, respectively. The Selectivity index in test [2] is 66.
On to `COC(=O)[C@@]12OC[C@]34[C@H]([C@@H](O)[C@@H]1O)[C@@]1(C)CC(=O)C(OC(=O)OC(C)C)=C(C)[C@@H]1C[C@H]3OC(=O)[C@H](OC(=O)OC(C)C)[C@@H]24`, for which, in the test on Mus musculus [4], the ILS at 3 mg/kg was 86%. In the test on Mus musculus [1], this molecule showed an ED50 of 1.4 mg/kg and an ED90 above 3 mg/kg. Besides, the EC50 with Plasmodium falciparum stood at 0.08 µM. The molecule further showed a Selectivity index in test [2] of 138. The EC50 with FM3A was determined as 11 µM.
As to `COC(=O)OC1=C(C)[C@@H]2C[C@H]3OC(=O)[C@H](OC(=O)OC)[C@H]4[C@]5(C(=O)OC)OC[C@]34[C@H]([C@@H](O)[C@@H]5O)[C@@]2(C)CC1=O`, the ILS at 3 mg/kg in the test with Mus musculus [4] was 196%. In the test on Mus musculus [1], this molecule yielded an ED50 of 1.3 mg/kg and an ED90 of 3 mg/kg. This molecule had an EC50 in the test with Plasmodium falciparum of 0.09 µM. For the same molecule, the Selectivity index in test [2] is reported as above 700. Moreover, the EC50 in the test with FM3A is above 63 µM.
As to `COC(=O)[C@@]12OC[C@]34[C@H]([C@@H](O)[C@@H]1O)[C@@]1(C)CC(=O)C(OC(C)=O)=C(C)[C@@H]1C[C@H]3OC(=O)[C@H](O)[C@@H]24`, the EC50 in the test on Plasmodium falciparum is 0.88 µM; in the test on FM3A it was above 32 µM. The molecule also yielded a Selectivity index in test [2] above 36.
With `CCCCOC(=O)OC1=C(C)[C@@H]2C[C@H]3OC(=O)[C@H](OC(=O)OCCCC)[C@H]4[C@]5(C(=O)OC)OC[C@]34[C@H]([C@@H](O)[C@@H]5O)[C@@]2(C)CC1=O`, the EC50 came to 0.014 µM in the test on Plasmodium falciparum and 0.7 µM in the test on FM3A. This molecule also came in with a Selectivity index in test [2] of 50.
For the molecule `CCOC(=O)OC1=C(C)[C@@H]2C[C@H]3OC(=O)[C@H](OC(=O)OCC)[C@H]4[C@]5(C(=O)OC)OC[C@]34[C@H]([C@@H](O)[C@@H]5O)[C@@]2(C)CC1=O`, the ILS at 3 mg/kg in the test on Mus musculus [4] was 182%. Besides, in the test on Mus musculus [1], the ED50 came to 0.49 mg/kg and the ED90 was 1.9 mg/kg. In the test with Plasmodium falciparum, this molecule registered an EC50 of 0.064 µM. In test [2], this molecule displayed a Selectivity index of 563. In addition, a half-maximal effect in the test with FM3A (EC50) was put at 36 µM.
In the case of `COC(=O)[C@@]12OC[C@]34[C@H]([C@@H](O)[C@@H]1O)[C@@]1(C)CC(=O)C(O)=C(C)[C@@H]1C[C@H]3OC(=O)[C@H](OC(C)=O)[C@@H]24` [BRUCEINE B], the Selectivity index in test [2] is 333. Besides, the EC50 in the test on FM3A came out at 8 µM.
In the case of `COC(=O)[C@@]12OC[C@]34[C@H]([C@@H](O)[C@@H]1O)[C@@]1(C)CC(=O)C(O)=C(C)[C@@H]1C[C@H]3OC(=O)[C@H](O)[C@@H]24` [BRUCEOLIDE], the ED50 in the test on Mus musculus [1] came to 1.1 mg/kg.
Regarding `CCN(CC)CCCC(C)Nc1ccnc2cc(Cl)ccc12` (stereo not drawn) [CHLOROQUINE], in the test on Mus musculus [4], the ILS at 3 mg/kg was determined as 15%. In the test on Mus musculus [1], this molecule yielded an ED50 of 2 mg/kg and an ED90 of 3.3 mg/kg. The molecule also had a Selectivity index in test [2] of 1780. The same molecule registered an EC50 in the test with FM3A of 32 µM.

The values above are taken from ChEMBL document CHEMBL1145969, “New semisynthetic quassinoids with in vivo antimalarial activity” (J Med Chem, 2003).
